# “Also recorded” adds a separate entry of the source.
# Key:
# [1] = molecular target: His-mHtt and GST-CaM (CaM–mHtt interaction) (Homo sapiens, UniProt P0DP23+P42858); test: CaM/mHtt AlphaScreen binding assay; details: for IC50: read-out: AlphaScreen CaM–mHtt, IC50, triplicate
# In short: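 His-mHtt (10 nM) preincubated 30 min with test compound, then GST-CaM (10 nM) added for 60 min at room temperature. Ni-chelate acceptor (10 μg/mL) and glutathione donor beads (15 μg/mL) are added for 2 h, then Alpha counts are read. Final 300–0.002 μM, triplicate; % inhibition normalized to DMSO controls.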
# SH-SY5Y cells = test: Cytotoxicity assay; format: cell-based; details: for Cytotoxicity (SH-SY5Y cells, 24 h): 24 h incubation, CellTiter-Glo; for Cytotoxicity (SH-SY5Y cells, 24 h) / Cytotoxicity as stated in text: SH-SY5Y cells; for Cytotoxicity as stated in text: approximate value for both enantiomers
# In short: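 SH-SY5Y cells seeded at 6000/well in 1:1 EMEM/F12 with 10% FBS. Exposure 24 h at 37 °C, then CellTiter-Glo luminescence read. Percent cytotoxicity normalized to DMSO controls.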
# [2] = molecular target: death-associate protein kinase 1 (DAPK1) (Homo sapiens, UniProt P53355); test: CaM-dependent kinase assay; format: biochemical; details: single concentration of 100 μM, in the presence of CaM
# In short: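 Recombinant DAPK1 (25 ng), run with ADP-Glo at 5 μM ATP with native swine myelin basic protein as substrate, in the presence of CaM. Test compound is added at a single 100 μM (DMSO) and reacted 60 min at room temperature. Luminescence is read, and activity is expressed as percent of the no-compound reaction. Three experiments, ≥2 replicates each; mean ± SEM.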
# [3] = test system: calcium/CaM-dependent kinase 2γ (CaMK2γ); test: CaM-dependent kinase assay; format: biochemical, Human; details: single concentration of 100 μM, in the presence of CaM
# In short: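 ADP-Glo reaction with CaMK2γ (12 ng), 25 μM ATP and Autocamtide-2 substrate, carried out with CaM present. Test compound is at a single 100 μM from DMSO; incubation 60 min at room temperature. Luminescent readout gives percent enzyme activity relative to the reaction without compound. Run three times with at least two replicates per experiment; mean ± SEM.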
# [4] = test system: mHtt toxicity in PC12 cells; test: Protection against mHtt toxicity in neuronal cell model for HD; format: cell-based; details: three different concentrations
# In short: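 Each experiment run at least three times; values reported as mean ± standard error of the mean.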
# Kinetic solubility = format: physicochemical
# PAMPA permeability = format: in vitro ADME
# Sequence of His-mHtt and GST-CaM (CaM–mHtt interaction) (P42858 whole entry, one chain of several): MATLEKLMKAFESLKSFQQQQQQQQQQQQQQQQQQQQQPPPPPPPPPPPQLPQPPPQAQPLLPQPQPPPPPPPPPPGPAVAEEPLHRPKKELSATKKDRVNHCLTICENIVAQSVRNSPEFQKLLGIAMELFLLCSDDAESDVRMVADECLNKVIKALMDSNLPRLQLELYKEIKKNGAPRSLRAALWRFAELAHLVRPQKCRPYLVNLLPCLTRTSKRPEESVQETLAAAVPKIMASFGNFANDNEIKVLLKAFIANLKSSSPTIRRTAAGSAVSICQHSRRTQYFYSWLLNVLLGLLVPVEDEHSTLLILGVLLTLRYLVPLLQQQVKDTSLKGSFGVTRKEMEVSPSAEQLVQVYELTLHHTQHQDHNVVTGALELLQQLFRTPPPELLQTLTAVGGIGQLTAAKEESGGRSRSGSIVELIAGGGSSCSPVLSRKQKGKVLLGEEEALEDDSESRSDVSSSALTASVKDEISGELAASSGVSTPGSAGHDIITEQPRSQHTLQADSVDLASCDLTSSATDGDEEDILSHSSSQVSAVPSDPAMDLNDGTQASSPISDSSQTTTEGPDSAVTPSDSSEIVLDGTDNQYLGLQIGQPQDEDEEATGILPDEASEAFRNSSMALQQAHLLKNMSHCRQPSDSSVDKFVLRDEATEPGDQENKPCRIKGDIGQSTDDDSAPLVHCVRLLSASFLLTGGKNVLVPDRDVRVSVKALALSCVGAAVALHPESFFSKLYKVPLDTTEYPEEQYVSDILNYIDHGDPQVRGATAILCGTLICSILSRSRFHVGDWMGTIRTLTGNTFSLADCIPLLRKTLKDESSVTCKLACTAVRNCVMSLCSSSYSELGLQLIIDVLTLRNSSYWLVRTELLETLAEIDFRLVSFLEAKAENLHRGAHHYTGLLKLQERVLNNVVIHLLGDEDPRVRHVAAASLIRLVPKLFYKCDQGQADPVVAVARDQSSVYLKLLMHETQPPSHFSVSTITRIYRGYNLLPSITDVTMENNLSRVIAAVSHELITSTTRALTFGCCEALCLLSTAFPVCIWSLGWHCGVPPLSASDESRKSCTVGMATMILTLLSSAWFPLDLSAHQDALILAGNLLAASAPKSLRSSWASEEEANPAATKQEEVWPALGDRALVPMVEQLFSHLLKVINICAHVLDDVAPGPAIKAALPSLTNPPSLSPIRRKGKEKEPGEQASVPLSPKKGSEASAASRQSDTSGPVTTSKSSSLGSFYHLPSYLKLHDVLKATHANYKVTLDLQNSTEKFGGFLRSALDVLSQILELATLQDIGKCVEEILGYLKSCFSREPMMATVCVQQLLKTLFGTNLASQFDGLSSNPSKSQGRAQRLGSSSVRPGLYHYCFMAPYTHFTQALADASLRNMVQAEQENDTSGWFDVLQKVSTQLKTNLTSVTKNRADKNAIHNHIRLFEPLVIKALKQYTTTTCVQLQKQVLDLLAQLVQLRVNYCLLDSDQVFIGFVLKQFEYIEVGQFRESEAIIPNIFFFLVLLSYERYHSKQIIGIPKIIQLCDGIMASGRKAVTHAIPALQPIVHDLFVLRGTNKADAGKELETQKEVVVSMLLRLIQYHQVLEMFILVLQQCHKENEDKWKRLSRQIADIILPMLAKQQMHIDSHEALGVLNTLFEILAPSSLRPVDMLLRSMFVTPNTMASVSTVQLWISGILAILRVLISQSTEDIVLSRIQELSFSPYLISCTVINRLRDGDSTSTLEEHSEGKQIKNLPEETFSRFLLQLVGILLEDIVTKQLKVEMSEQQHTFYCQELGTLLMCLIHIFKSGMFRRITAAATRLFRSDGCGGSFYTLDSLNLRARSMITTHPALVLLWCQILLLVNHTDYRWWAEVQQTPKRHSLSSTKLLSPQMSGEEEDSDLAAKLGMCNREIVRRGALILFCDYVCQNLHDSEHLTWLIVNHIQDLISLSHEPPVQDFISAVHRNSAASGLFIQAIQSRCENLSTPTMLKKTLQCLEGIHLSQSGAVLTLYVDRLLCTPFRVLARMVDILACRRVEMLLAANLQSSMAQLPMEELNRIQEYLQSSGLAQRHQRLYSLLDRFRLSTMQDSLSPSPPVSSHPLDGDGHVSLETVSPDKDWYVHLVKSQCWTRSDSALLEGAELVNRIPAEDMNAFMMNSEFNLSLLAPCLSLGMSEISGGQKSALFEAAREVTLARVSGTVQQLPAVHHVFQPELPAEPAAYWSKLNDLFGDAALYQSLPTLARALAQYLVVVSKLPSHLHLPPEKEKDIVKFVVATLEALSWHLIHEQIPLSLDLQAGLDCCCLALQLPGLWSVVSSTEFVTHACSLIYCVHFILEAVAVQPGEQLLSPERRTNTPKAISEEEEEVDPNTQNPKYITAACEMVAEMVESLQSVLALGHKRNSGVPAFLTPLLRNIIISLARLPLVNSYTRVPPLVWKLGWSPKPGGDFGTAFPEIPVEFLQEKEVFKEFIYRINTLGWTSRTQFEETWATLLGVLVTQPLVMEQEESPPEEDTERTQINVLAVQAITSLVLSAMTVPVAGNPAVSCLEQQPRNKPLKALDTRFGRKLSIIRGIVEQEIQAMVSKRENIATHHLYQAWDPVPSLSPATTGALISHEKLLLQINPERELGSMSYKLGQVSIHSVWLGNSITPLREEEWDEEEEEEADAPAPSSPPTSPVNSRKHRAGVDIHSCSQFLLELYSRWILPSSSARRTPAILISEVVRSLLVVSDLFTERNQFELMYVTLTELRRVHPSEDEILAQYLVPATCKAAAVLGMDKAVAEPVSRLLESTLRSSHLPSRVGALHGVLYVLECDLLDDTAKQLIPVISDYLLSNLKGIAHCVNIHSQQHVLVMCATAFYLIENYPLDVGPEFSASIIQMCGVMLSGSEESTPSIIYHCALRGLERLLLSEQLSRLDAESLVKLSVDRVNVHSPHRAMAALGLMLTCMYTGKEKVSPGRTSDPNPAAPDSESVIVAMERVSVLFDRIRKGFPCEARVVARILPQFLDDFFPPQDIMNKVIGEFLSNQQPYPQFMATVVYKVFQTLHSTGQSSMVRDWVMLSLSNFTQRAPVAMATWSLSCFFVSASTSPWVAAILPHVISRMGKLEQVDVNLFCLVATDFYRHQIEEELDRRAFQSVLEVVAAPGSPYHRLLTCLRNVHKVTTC
# Sequence of death-associate protein kinase 1 (DAPK1) (P53355 1-363): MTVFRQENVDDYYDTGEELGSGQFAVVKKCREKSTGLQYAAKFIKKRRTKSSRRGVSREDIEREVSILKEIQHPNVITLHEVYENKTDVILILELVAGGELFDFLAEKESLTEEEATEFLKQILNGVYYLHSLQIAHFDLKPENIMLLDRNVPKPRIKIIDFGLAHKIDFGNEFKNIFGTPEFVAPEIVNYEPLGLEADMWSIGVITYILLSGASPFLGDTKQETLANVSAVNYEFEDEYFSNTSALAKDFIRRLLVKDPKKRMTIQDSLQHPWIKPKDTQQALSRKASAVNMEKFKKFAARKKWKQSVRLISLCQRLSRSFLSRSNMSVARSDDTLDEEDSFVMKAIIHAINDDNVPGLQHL
SMILES,IC50 [1] [µM],"Cytotoxicity (SH-SY5Y cells, 24 h) (SH-SY5Y cells) [µM]",Inhibition of DAPK1 enzyme activity (in words) [2],Inhibition of CaMK2γ enzyme activity (in words) [3],Protection against mHtt toxicity (in words) [4],Cytotoxicity as stated in text (SH-SY5Y cells),kinetic solubility (Kinetic solubility) [µM],permeability (PAMPA assay) (PAMPA permeability) [×10⁻⁶ cm/s],Disruption of mHtt-CaM PPI (in words) [1],Toxicity to SH-SY5Y cells (in words) (SH-SY5Y cells)
"C=C1CCN([C@@H](CC(C)C)C(=O)NCc2ccc(Cl)c(C(F)(F)F)c2)S(=O)(=O)c2ccccc21 [Compound 9d, (S)-N-(4-Chloro-3-(trifluoromethyl)benzyl)-4-methyl-2-(5-methylene-1,1-dioxido-4,5-dihydrobenzo[f][1,2]thiazepin-2 (3H)-yl)pentanamide]",1.38,>300,did not significantly inhibit,did not significantly inhibit,barely measurable activity; also recorded: do not show protection; also recorded: no significant rescue of the toxicity,,,,,
"C=C1CCN([C@@H](CC(C)C)C(=O)NCc2ccc(Cl)cc2)S(=O)(=O)c2ccccc21 [Compound 9c, (S)-N-(4-Chlorobenzyl)-4-methyl-2-(5-methylene-1,1-dioxido-4,5-dihydrobenzo[f][1,2]thiazepin-2(3H)-yl) pentanamide]",2.8,94 ± 3,did not significantly inhibit,did not significantly inhibit,,ca. 90 pM,,,,
C=C1CCN([C@H](CC(C)C)C(=O)NCCc2ccc(Cl)c(Cl)c2)S(=O)(=O)c2ccccc21 [Compound 10h],0.5,>300,did not significantly inhibit,did not significantly inhibit,,,,,,
"C=C1CCN([C@H](CC(C)C)C(=O)NCc2ccc(Cl)cc2)S(=O)(=O)c2ccccc21 [Compound 10c, (R)-N-(4-Chlorobenzyl)-4-methyl-2-(5-methylene-1,1-dioxido-4,5-dihydrobenzo[f][1,2]thiazepin-2(3H)-yl) pentanamide]",3,86 ± 9,did not significantly inhibit,did not significantly inhibit,,ca. 90 pM,,,,
"C=C1CCN([C@@H](CC(C)C)C(=O)NCCc2ccc(Cl)c(Cl)c2)S(=O)(=O)c2ccccc21 [Compound 9h, (S)-N-(3,4-Dichlorophenethyl)-4-methyl-2-(5-methylene-1,1-dioxido-4,5-dihydrobenzo[f][1,2]thiazepin-2(3H)-yl) pentanamide]",0.55,>300,but not DAPK1 activity,statistically significant impact; also recorded: statistically significant effect on inhibition,barely measurable activity; also recorded: do not show protection; also recorded: did not show any significant effect,,0.6,0.76,,
"COc1ccc(CNC(=O)[C@H](CC(C)C)N2CCC(=O)c3ccccc3S2(=O)=O)cc1 [Compound 11f, (S)-2-(1,1-Dioxido-5-oxo-4,5-dihydrobenzo[f][1,2]thiazepin-2(3H)-yl)-N-(4-methoxybenzyl)-4-methylpentanamide]",52.6,44.6,,,,,,,retained marginal activity,
"C=C1CCN([C@H](CC(C)C)C(=O)NCc2ccc(OC)cc2)S(=O)(=O)c2ccccc21 [Compound 10f, (R)-N-(4-Methoxybenzyl)-4-methyl-2-(5-methylene-1,1-dioxido-4,5-dihydrobenzo[f][1,2]thiazepin-2(3H)-yl) pentanamide]",> 300,>300,,,,,,,lost all mHtt-CaM disruption activity,
"C=C1CCN([C@@H](CC(C)C)C(=O)NCc2ccc(C)cc2)S(=O)(=O)c2ccccc21 [Compound 9e, (S)-4-Methyl-N-(4-methylbenzyl)-2-(5-methylene-1,1-dioxido-4,5-dihydrobenzo[f][1,2]thiazepin-2(3H)-yl) pentanamide]",15,102 ± 7,,,,,,,,
"CC(C)C[C@@H](C(=O)NCC1CCCCC1)N1CCC(=O)c2ccccc2S1(=O)=O [Compound 11g, (S)-W-(Cyclohexylmethyl)-2-(1,1-dioxido-5-oxo-4,5-dihydrobenzo[f][1,2]thiazepin-2(3H)-yl)-4-methylpentanamide]",31,40.1,,,,,,,,
"C=C1CCN([C@H](CC(C)C)C(=O)NCc2ccccc2)S(=O)(=O)c2ccccc21 [Compound 10b, (R)-N-Benzyl-4-methyl-2-(5-methylene-1,1-dioxido-4,5-dihydrobenzo[f][1,2]thiazepin-2(3H)-yl)pentanamide]",12.7,87 ± 2,,,,,,,,
"C=C1CCN([C@H](CC(C)C)C(=O)NCc2ccc(Cl)c(C(F)(F)F)c2)S(=O)(=O)c2ccccc21 [Compound 10d, (R)-N-(4-Chloro-3-(trifluoromethyl)benzyl)-4-methyl-2-(5-methylene-1,1-dioxido-4,5-dihydrobenzo[f][1,2]thiazepin-2 (3H)-yl)pentanamide]",1.8,>300,,,,,,,,
C=C1CCN([C@@H](CC(C)C)C(=O)NCc2ccc(Cl)c(Cl)c2)S(=O)(=O)c2ccccc21 [Compound 9a],1.03,>300,,,,,,,retained activity,no measurable toxicity
"C=C1CCN([C@@H](CC(C)C)C(=O)NCC2CCCCC2)S(=O)(=O)c2ccccc21 [Compound 9g, (S)-N-(Cyclohexylmethyl)-4-methyl-2-(5-methylene-1,1-dioxido-4,5-dihydrobenzo[f][1,2]thiazepin-2(3H)-yl) pentanamide]",16.6,101 ± 5,,,,,,,,
